Activity calls are given as the source filed them.
Tests used:
[1] = test system: Dengue virus; assay: Inhibition of Dengue virus NS2B-NS3 protease using Abz-NleKRRS-3-(NO2)Y as substrate at 50 uM preincubated for 15 mins measured every sec for 15 mins by fluorimetric analysis
[2] = target: Prothrombin (Bos taurus) (UniProt P00735); assay: Inhibition of bovine plasma thrombin using Boc-Val-Pro-Arg-AMC as substrate at 25 uM preincubated for 15 mins measured after 10 mins by fluorimetric assay
Summary of the method: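 Purchased bovine plasma thrombin at 10 nM final, preincubated 15 min with 25 μM inhibitor; reaction started with 50 μM substrate. Buffer 50 mM Tris-HCl pH 7.5, 150 mM NaCl, 0.05% Tween 20. Triplicate, averaged.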

[3] = test system: Escherichia coli; assay: Inhibition of Escherichia coli MurA using PEP as substrate assessed as inorganic phosphate release at 25 uM preincubated for 10 mins measured after 60 mins […]
[4] = test system: Escherichia coli; assay: Inhibition of Escherichia coli MetAP at 10 uM after 15 mins by fluorescence analysis

SMILES	inhibition [1]	inhibition [2]	inhibition [3]	inhibition [4]
COc1ccc(/C=C2\SC(=S)NC2=O)cc1OC	50%	29%	inactive	inactive
O=C1NC(=O)/C(=C/c2ccco2)N1	25%	23%	10%	inactive
COc1ccc(/C=C/C=C2\NC(=S)NC2=O)cc1	13%	18%	48%	27%
CCC/C=C/C1SC(=S)NC1=O (stereo not given)	23%	11%	88%	inactive
O=C1NC(=O)/C(=C/c2ccc(Cl)cc2Cl)N1	15%	inactive	inactive	inactive
C/C(=C1/NC(=S)NC1=O)c1ccc2ccccc2c1	33%	10%	inactive	15%
COc1ccccc1/C=C1\SC(=O)NC1=O	17%	11%	25%	10%
O=C1NC(=S)NC1=C(c1ccccc1)c1ccccc1	inactive	inactive	inactive	24%
O=C1NC(=O)/C(=C/c2cccc(O)c2)S1	18%	inactive	inactive	11%
Cn1cc(/C=C2\NC(=O)NC2=O)c2ccccc21	34%	20%	inactive	inactive
O=C1NC(=S)N/C1=C\c1cnc[nH]1	29%	30%	57%	83%
COc1ccc(/C=C/C=C2\SC(=S)NC2=O)cc1	51%	20%	62%	12%
CCC/C=C/C1NC(=S)NC1=O (stereo not given)	inactive	14%	77%	19%
Cc1ccc(/C=C2\SC(O)=NC2=O)cc1	17%	18%	inactive	inactive
COc1ccc(/C=C2\NC(=S)NC2=O)cc1OC	44%	20%	18%	11%
CCCC/C=C/C1SC(=S)NC1=O (stereo not given)	18%	inactive	10%	17%
CC(=O)N1C(=S)NC(=O)[C@@H]1Cc1ccc(O)cc1	inactive	inactive	inactive	inactive
NCCCC[C@@H]1NC(=S)NC1=O	11%	inactive	inactive	inactive
COc1cccc(/C=C2\NC(=S)NC2=O)c1	28%	15%	10%	18%
O=C1NC(=S)S/C1=C\c1ccc(Br)s1	50%	22%	21%	inactive

SMILES	inhibition [1]	inhibition [2]	inhibition [3]	inhibition [4]
O=C1NC(=S)N[C@H]1Cc1ccccc1	inactive	inactive	17%	12%
CC(=O)N1C(=S)NC(=O)[C@@H]1CCCCN	inactive	inactive	12%	inactive
COc1cccc(/C=C2\SC(=O)NC2=O)c1	17%	11%	25%	10%
C/C(=C1/SC(=S)NC1=O)c1ccc(F)cc1	inactive	20%	69%	inactive
O=C1NC(=S)N[C@@H]1Cc1ccccc1	14%	12%	11%	inactive
COc1cc(/C=C2\SC(=O)NC2=O)ccc1O	19%	27%	100%	inactive
COc1ccccc1/C=C1\SC(=S)NC1=O	33%	11%	10%	inactive
O=C1NC(=S)S/C1=C\c1c(F)c(F)c(F)c(F)c1F	27%	25%	inactive	inactive
O=C1NC(=S)NC1Cc1ccc(O)c(O)c1 (stereo not given)	15%	inactive	63%	73%
CC(C)C[C@@H]1NC(=S)NC1=O	inactive	inactive	20%	inactive
O=C1NC(=S)N/C1=C\c1ccccn1	47%	38%	13%	95%
O=C1NC(=O)/C(=C/c2c[nH]c3ccccc23)N1	36%	15%	inactive	inactive
O=C1NC(=S)SC1Cc1ccccc1 (stereo not given)	inactive	inactive	11%	inactive
O=C1NC(=O)/C(=C/c2ccccc2)S1	25%	15%	inactive	inactive
C/C(=C1/SC(=S)NC1=O)c1ccccc1	23%	19%	33%	inactive
CN(C)c1ccc(/C=C2\SC(=S)NC2=O)cc1	36%	21%	15%	inactive
O=C1NC(=S)N/C1=C\c1ccc(Cl)s1	42%	29%	22%	inactive
CC(=O)N1C(=S)NC(=O)[C@@H]1CCC(N)=O	inactive	inactive	inactive	13%
CCCC/C=C/C1NC(=S)NC1=O (stereo not given)	inactive	10%	64%	inactive
O=C1NC(=S)S/C1=C\c1cccc(O)c1	29%	15%	58%	12%

SMILES	inhibition [1]	inhibition [2]	inhibition [3]	inhibition [4]
O=C1NC(=O)[C@H](Cc2c[nH]c3ccccc23)N1	inactive	inactive	inactive	19%
O=C1NC(=S)S/C1=C\C=C\c1ccco1	26%	28%	94%	14%
O=C1CNC(=O)N1	inactive	inactive	inactive	inactive
O=C1CSC(=S)N1	14%	inactive	inactive	inactive
NC(=O)CC[C@@H]1NC(=S)NC1=O	10%	inactive	25%	inactive
CCCCC/C=C1\NC(=S)NC1=O	18%	16%	17%	27%
CN(C)c1ccc(/C=C2\NC(=S)NC2=O)cc1	42%	25%	51%	75%
Cc1ccc(/C=C2\NC(=O)NC2=O)cc1	inactive	inactive	inactive	11%
O=C1NC(=O)/C(=C/c2cccc(O)c2)N1	27%	12%	inactive	inactive
O=C1NC(=S)S/C1=C\C1CCCCC1	22%	29%	13%	40%
O=C1NC(=S)S/C1=C\c1ccc(Cl)cc1Cl	46%	23%	15%	inactive
O=C1NC(=O)/C(=C/C2CCCCC2)S1	25%	inactive	inactive	inactive
COc1ccc(/C=C2\NC(=O)NC2=O)cc1	24%	10%	inactive	10%
O=C1NC(=S)N/C1=C\c1ccc(Br)s1	46%	17%	75%	10%
O=C1NC(=O)/C(=C/c2ccc3ccccc3c2)S1	inactive	19%	inactive	inactive
CCCC/C=C1\NC(=S)NC1=O	25%	14%	11%	66%
O=C1NC(=O)/C(=C/c2sccc2Br)N1	13%	16%	inactive	inactive
O=C1NC(=S)S/C1=C\c1cc(Br)cs1	47%	21%	18%	inactive
Cn1cc(/C=C2\SC(=S)NC2=O)c2ccccc21	45%	27%	18%	12%
O=C1NC(=O)/C(=C/c2ccc(O)cc2)S1	32%	34%	inactive	inactive
